Substitutions are numbered along the chain they refer to. Where two headings read alike, the source gives them in different places.
Assays:
Assay type in all cases: cell-based
rP2X2 Lys69Arg = molecular target: T1, rP2X2 Lys69Arg (Rattus norvegicus, UniProt P49653, K69R); assay: Two-electrode voltage clamp, oocytes expressing rP2X2 Lys69Arg
T1 sequence (P49653 1-472 K69R): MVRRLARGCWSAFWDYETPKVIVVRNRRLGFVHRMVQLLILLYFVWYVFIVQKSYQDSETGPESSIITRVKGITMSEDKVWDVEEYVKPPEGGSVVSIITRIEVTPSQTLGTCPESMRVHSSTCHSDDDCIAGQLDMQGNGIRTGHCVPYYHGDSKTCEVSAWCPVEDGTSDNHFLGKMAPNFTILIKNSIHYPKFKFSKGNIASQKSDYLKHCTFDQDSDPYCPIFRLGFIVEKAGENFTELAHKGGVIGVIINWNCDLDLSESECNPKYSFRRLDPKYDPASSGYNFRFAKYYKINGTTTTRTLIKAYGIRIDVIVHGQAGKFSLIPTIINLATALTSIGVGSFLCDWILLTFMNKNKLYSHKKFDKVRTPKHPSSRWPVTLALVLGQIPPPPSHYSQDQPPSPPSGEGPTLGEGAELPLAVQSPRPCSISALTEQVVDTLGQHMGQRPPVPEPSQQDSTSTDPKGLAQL

rP2X2 Val96Vah = molecular target: T2, rP2X2 Val96Vah (Rattus norvegicus, UniProt P49653); assay: Two-electrode voltage clamp, oocytes expressing rP2X2 Val96Vah
T2 sequence (P49653 1-472): T1 sequence (P49653 1-472 K69R) with R69K
Method in brief: (§1)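 The backbone ester was introduced by nonsense suppression. TAG-mutant rP2X2 mRNA was co-injected into Xenopus oocytes with tRNA enzymatically aminoacylated with 2-hydroxyisovaleric acid. Uncharged tRNA co-injection served as the negative control. After incubation at 18°C, two-electrode voltage clamp was done at −40 mV in ND96 (pH 7.4). ATP concentration-response data were normalised and Hill-fitted for EC50 and nH, given as mean ± SEM.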

rP2X2 Lys71Arg = molecular target: T3, rP2X2 Lys71Arg (Rattus norvegicus, UniProt P49653, K71R); assay: Two-electrode voltage clamp, oocytes expressing rP2X2 Lys71Arg
T3 sequence (P49653 1-472 K71R): T1 sequence (P49653 1-472 K69R) with R69K, K71R
Method in brief: (§2)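 Mutations were made by site-directed mutagenesis. Xenopus oocytes were injected with rP2X2 mRNA and incubated in L-15 at 18°C. Two-electrode voltage clamp was done 1–2 days later at −40 mV under ND96 perfusion (pH 7.4). ATP concentration-response currents were normalised and fitted to a one-component Hill equation for EC50 and Hill coefficient. Results are mean ± SEM, tested by one-way ANOVA with Dunnett's test against WT.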

rP2X2 Lys308Arg = molecular target: T4, rP2X2 Lys308Arg (Rattus norvegicus, UniProt P49653, K308R); assay: Two-electrode voltage clamp, oocytes expressing rP2X2 Lys308Arg
T4 sequence (P49653 1-472 K308R): T1 sequence (P49653 1-472 K69R) with R69K, K308R
Method in brief: as §2

rP2X2 Ile185Val = molecular target: T5, rP2X2 Ile185Val (Rattus norvegicus, UniProt P49653, I185V); assay: Two-electrode voltage clamp, oocytes expressing rP2X2 Ile185Val
T5 sequence (P49653 1-472 I185V): T1 sequence (P49653 1-472 K69R) with R69K, I185V
Method in brief: as §2

rP2X2 Ile185Vah = molecular target: T6, rP2X2 Ile185Vah (Rattus norvegicus, UniProt P49653); assay: Two-electrode voltage clamp, oocytes expressing rP2X2 Ile185Vah
T6 sequence (P49653 1-472): T1 sequence (P49653 1-472 K69R) with R69K
Method in brief: as §1

EC50 (rP2X2 Lys69Arg): > 5000 µM
EC50 (rP2X2 Lys69Arg; mean ± SEM): 6000 µM
EC50 (rP2X2 Val96Vah): 27 ± 2 µM
Effect of Vah incorporation on EC50 (in words) (rP2X2 Val96Vah; Val96Vah compared with WT): did not affect the ATP EC50
EC50 (rP2X2 Lys71Arg): 370 ± 40 µM
EC50 (rP2X2 Lys308Arg): 6000 µM
EC50 (rP2X2 Ile185Val): 23 ± 3 µM
Fold increase in EC50 (decrease in sensitivity), Ile185Vah versus Ile185Val (rP2X2 Ile185Vah; Ile185Vah compared with Ile185Val): 20 fold
EC50 (rP2X2 Ile185Vah; Ile185Vah, mean ± SEM): 460 ± 20 µM
SMILES: Nc1ncnc2c1ncn2[C@@H]1O[C@H](COP(=O)(O)OP(=O)(O)OP(=O)(O)O)[C@@H](O)[C@H]1O [ATP, Adenosine 5′-triphosphate]
